# Assay results published in ChEMBL document CHEMBL1134284, “The biological effects of structural variation at the meta position of the aromatic rings and at the end of the alkenyl chain in the alkenyldiarylmethane series of non-nucleoside reverse transcriptase inhibitors” (J Med Chem, 2001).
# Legend:
# CCRF-CEM [1] = experiment: Antiviral activity against site directed resistant isolates in HIV-1 A98G CEM cells; assay type: functional, cell-based, Homo sapiens
# How it was run: (§1)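 CEM-SS cells infected with low-cytopathicity site-directed RT-mutant NL4-3 clones (A98G, L74V, 4XAZT = D67N/K70R/T215Y/K219Q, 4XAZT/L100I). Replication was quantified by p24 ELISA rather than cytoprotection. […] Triplicate, variation of mean about 10%.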
# [2] = (§2) Antiviral activity against ROJO virus strain in PBLs (peripheral blood lymphocytes); assay type: ADME, cell-based; settings: human, read-out: TC50 (the source's name)
# How it was run: (§3)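 PBMC from hepatitis- and HIV-seronegative donors isolated by Ficoll-Hypaque gradient and stimulated 3 days with phytohemagglutinin/IL-2 before infection. Medium RPMI 1640 with 10% FBS, 2 mM glutamine, penicillin/streptomycin. Replication read as supernatant reverse transcriptase activity. […] Run in triplicate, SD within triplicate under 10%; AZT positive control.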
# [3] = as §2; assay type: functional, cell-based; settings: Homo sapiens
# How it was run: (§4)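 PBMCs isolated from hepatitis- and HIV-seronegative donors by Ficoll-Hypaque gradient and stimulated 3 days with phytohemagglutinin/IL-2. Infected with pediatric low-passage clinical isolates or NIAID subtype isolates, in RPMI 1640 with 10% FBS, 2 mM glutamine, penicillin/streptomycin. Replication read as supernatant reverse transcriptase activity. […] Run in triplicate, with AZT as positive control.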
# [4] = (§5) Antiviral activity against subtype isolate D strain in PBLs (peripheral blood lymphocytes); assay type: functional, cell-based; settings: Homo sapiens; how it was run: as §4
# [5] = (§6) Antiviral activity against multi drug resistant MDR 769 strain in PBLs (peripheral blood lymphocytes); assay type: ADME, cell-based; settings: human, read-out: TC50 (the source's name); how it was run: as §3
# [6] = (§7) Antiviral activity against subtype isolate E strain in PBLs (peripheral blood lymphocytes); assay type: ADME, cell-based; settings: human, read-out: TC50 (the source's name); how it was run: as §3
# CCRF-CEM [7] = experiment: Antiviral activity against site directed resistant isolate HIV-1 Y188C in CEM cells; assay type: functional, cell-based, Homo sapiens
# How it was run: (§8)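 CEM-SS cells in RPMI 1640 with 10% heat-inactivated FBS were infected with NL4-3 molecular clones carrying site-directed RT mutations. Cytoprotection from virus-induced syncytial killing was read by MTS/phenazine ethosulfate reduction (A490) 6 days after infection. […] Triplicate, variation of mean about 10%.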
# [8] = (§9) Antiviral activity against subtype isolate O strain in PBLs (peripheral blood lymphocytes); assay type: cell-based; settings: human, read-out: TC50 (the source's name); how it was run: as §3
# [9] = as §6; assay type: functional, cell-based; settings: Homo sapiens; how it was run: as §3
# [10] = (§10) Antiviral activity against WEJO virus strain in PBLs (peripheral blood lymphocytes); assay type: functional, cell-based; settings: Homo sapiens; how it was run: as §4
# cells = settings: Homo sapiens
# CCRF-CEM [11] = experiment: Antiviral activity against site directed 4X AZT resistant isolate HIV-1 in CEM cells; assay type: functional, cell-based, Homo sapiens; settings: ccrf-cem
# CCRF-CEM [12] = experiment: Antiviral activity against site directed 4X AZT resistant isolate HIV-1 L100I in CEM cells; assay type: functional, cell-based, Homo sapiens; how it was run: as §1
# CCRF-CEM [13] = experiment: Antiviral activity against site directed resistant isolate HIV-1 V179D in CEM cells; assay type: functional, cell-based, Homo sapiens; how it was run: as §8
# CCRF-CEM [14] = experiment: Antiviral activity against site directed resistant isolate HIV-1 L74V in CEM cells; assay type: functional, cell-based, Homo sapiens; how it was run: as §1
# CCRF-CEM [15] = experiment: Antiviral activity against site directed resistant isolate HIV-1 L100I in CEM cells; assay type: functional, cell-based, Homo sapiens; how it was run: as §8
# [16] = (§11) Antiviral activity against TEKI virus strain in PBLs (peripheral blood lymphocytes); assay type: ADME, cell-based; settings: human, read-out: TC50 (the source's name); how it was run: as §3
# [17] = as §7; assay type: functional, cell-based; settings: Homo sapiens; how it was run: as §4
# [18] = (§12) Antiviral activity against subtype isolate A strain in PBLs (peripheral blood lymphocytes); assay type: functional, cell-based; settings: Homo sapiens; how it was run: as §4
# [19] = (§13) Antiviral activity against subtype isolate F strain in PBLs (peripheral blood lymphocytes); assay type: functional, cell-based; settings: Homo sapiens; how it was run: as §4
# [20] = (§14) Antiviral activity against subtype isolate G strain in PBLs (peripheral blood lymphocytes); assay type: cell-based; settings: human, read-out: TC50 (the source's name); how it was run: as §3
# [21] = (§15) Antiviral activity against Ba-L monocyte tropic isolate strain in monocyte; assay type: ADME; settings: human, monocytes; read-out: TC50 (the source's name)
# How it was run: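 Monocytes isolated from hepatitis- and HIV-seronegative donors by Ficoll-Hypaque gradient, cultured 6 days, then infected. Medium RPMI 1640 with 10% FBS, 2 mM glutamine, penicillin/streptomycin. Virus replication measured by p24 antigen ELISA 6 days postinfection. […] Run in triplicate, SD within triplicate under 10%; AZT positive control.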
# CCRF-CEM [22] = experiment: Antiviral activity against site directed resistant isolate HIV-1 K101E in CEM cells; assay type: functional, cell-based, Homo sapiens
# [23] = as §11; assay type: functional, cell-based; settings: Homo sapiens; how it was run: as §4
# [24] = (§16) Antiviral activity against SLKA virus strain in PBLs (peripheral blood lymphocytes); assay type: functional, cell-based; settings: Homo sapiens; how it was run: as §4
# [25] = as §14; assay type: functional, cell-based; settings: Homo sapiens; how it was run: as §4
# CCRF-CEM [26] = experiment: Antiviral activity against site directed resistant isolate HIV-1 Y181C in CEM cells; assay type: functional, cell-based, Homo sapiens; how it was run: as §8
# CCRF-CEM [27] = experiment: Antiviral activity against site directed wild-type enzyme isolate HIV-1 NL4-3WT in CEM cells; assay type: functional, cell-based; settings: Homo sapiens
# How it was run: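 Wild-type NL4-3 in CEM-SS cells, measured both by MTS cytoprotection 6 days after infection and by p24 ELISA. The IC50 is the mean of the two methods' values.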
# [28] = as §13; assay type: ADME, cell-based; settings: human, read-out: TC50 (the source's name); how it was run: as §3
# [29] = as §16; assay type: ADME, cell-based; settings: human, read-out: TC50 (the source's name); how it was run: as §3
# [30] = (§17) Antiviral activity against subtype isolate B strain in PBLs (peripheral blood lymphocytes); assay type: ADME, cell-based; settings: human, read-out: TC50 (the source's name); how it was run: as §3
# CCRF-CEM [31] = experiment: Antiviral activity against site directed resistant isolate HIV-1 K103N in CEM cells; assay type: functional, cell-based, Homo sapiens; how it was run: as §8
# [32] = as §5; assay type: ADME, cell-based; settings: human, read-out: TC50 (the source's name); how it was run: as §3
# [33] = Antiviral activity against subtype isolate C strain in PBLs (peripheral blood lymphocytes); assay type: ADME, cell-based; settings: human, read-out: TC50 (the source's name); how it was run: as §3
# [34] = as §9; assay type: functional, cell-based; settings: Homo sapiens; how it was run: as §4
# [35] = as §10; assay type: ADME, cell-based; settings: human, read-out: TC50 (the source's name); how it was run: as §3
# [36] = as §17; assay type: functional, cell-based; settings: Homo sapiens; how it was run: as §4
# CCRF-CEM [37] = experiment: Antiviral activity against site directed resistant isolate HIV-1 V106A in CEM cells; assay type: functional, cell-based, Homo sapiens; how it was run: as §8
# [38] = as §12; assay type: ADME, cell-based; settings: human, read-out: TC50 (the source's name); how it was run: as §3
# [39] = as §15; assay type: functional; settings: Homo sapiens
# How it was run: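 Monocytes isolated from hepatitis- and HIV-seronegative donors by Ficoll-Hypaque gradient, cultured 6 days into macrophages, then infected with Ba-L. Medium RPMI 1640 with 10% FBS, 2 mM glutamine, penicillin/streptomycin. Replication read as p24 antigen by ELISA 6 days postinfection. […] Run in triplicate, with AZT as positive control.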
compound,measurement,setting,value
Cc1cn([C@H]2C[C@H](N=[N+]=[N-])[C@@H](CO)O2)c(=O)[nH]c1=O [ZIDOVUDINE],IC50,CCRF-CEM [1],8 nM
same,CC50,[2],> 190000 nM
same,IC50,[3],1 nM
same,IC50,[4],7 nM
same,CC50,[5],> 172000 nM
same,CC50,[6],> 170000 nM
same,IC50,CCRF-CEM [7],87 nM
same,CC50,[8],> 170000 nM
same,IC50,[9],25 nM
same,IC50,[10],1 nM
same,IC50,cells,4 nM
same,IC50,CCRF-CEM [11],82 nM
same,IC50,CCRF-CEM [12],870 nM
same,IC50,CCRF-CEM [13],20 nM
same,IC50,CCRF-CEM [14],40 nM
same,IC50,CCRF-CEM [15],6 nM
same,CC50,[16],> 190000 nM
same,IC50,[17],2 nM
same,IC50,[18],1 nM
same,IC50,[19],2 nM
same,CC50,[20],> 170000 nM
same,CC50,[21],> 200000 nM
same,IC50,CCRF-CEM [22],46 nM
same,IC50,[23],2 nM
same,IC50,[24],1 nM
same,IC50,[25],2 nM
same,IC50,CCRF-CEM [26],80 nM
same,IC50,CCRF-CEM [27],17 nM
same,CC50,[28],> 200000 nM
same,CC50,[29],> 190000 nM
same,CC50,[30],> 200000 nM
same,IC50,CCRF-CEM [31],7 nM
same,CC50,[32],> 200000 nM
same,CC50,[33],> 200000 nM
same,IC50,[34],1 nM
same,CC50,[35],> 190000 nM
same,IC50,[36],9 nM
same,IC50,CCRF-CEM [37],14 nM
same,CC50,[38],> 180000 nM
same,IC50,[39],2 nM
